The record followed here is ChEMBL document CHEMBL1139214, “Lyngbyastatin 4, a dolastatin 13 analogue with elastase and chymotrypsin inhibitory activity from the marine cyanobacterium Lyngbya confervoides” (J Nat Prod, 2007).

Active and inactive are the calls of the source. The rule behind the calls is not given here.

One test concerns the target Prothrombin (Bos taurus) (UniProt P00735). Description: Inhibition of bovine plasma thrombin upto 30 uM. In kind it is cell-free.
Test [1] can be described thus: Inhibition of porcine pancreatic elastase. The arrangement: species or system Sus scrofa. The method in brief: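 Porcine pancreatic elastase (75 µg/mL enzyme solution) preincubated with compound in Tris-HCl, pH 8.0, at 30 °C for 20 min. Then 2 mM N-succinyl-Ala-Ala-Ala-p-nitroanilide substrate solution added. Absorbance increase at 405 nm read over 3–30 min. Dose–response analysis, IC50 determined.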

A short description of test [2]: Inhibition of bovine pancreatic alpha chymotrypsin. More on the design: species or system Bos taurus. The method in brief: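 Bovine pancreatic α-chymotrypsin (1 mg/mL enzyme solution) in 50 mM Tris-HCl, 100 mM NaCl, 1 mM CaCl2, pH 7.8. Test solution added, then 2 mM N-succinyl-Gly-Gly-Phe-p-nitroanilide substrate solution. Absorbance increase at 405 nm followed for 30 min. Dose–response analysis, IC50 determined.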

The species entered for test [3] is Sus scrofa. Description: Inhibition of porcine pancreatic trypsin upto 30 uM. In short, it runs like this:
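Porcine pancreatic trypsin (1 mg/mL enzyme solution) in 50 mM Tris-HCl, 100 mM NaCl, 1 mM CaCl2, pH 7.8. Test solution added, then 2 mM Nα-benzoyl-DL-arginine 4-nitroanilide hydrochloride substrate solution. Absorbance increase at 405 nm followed for 30 min. Dose–response analysis.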

The target of test [4] is Plasminogen (Homo sapiens) (UniProt P00747). Nature of the test: Inhibition of human plasma plasmin upto 30 uM. Type of test: cell-free.
Chain of Plasminogen (Homo sapiens) (P00747 97-580 limits assumed): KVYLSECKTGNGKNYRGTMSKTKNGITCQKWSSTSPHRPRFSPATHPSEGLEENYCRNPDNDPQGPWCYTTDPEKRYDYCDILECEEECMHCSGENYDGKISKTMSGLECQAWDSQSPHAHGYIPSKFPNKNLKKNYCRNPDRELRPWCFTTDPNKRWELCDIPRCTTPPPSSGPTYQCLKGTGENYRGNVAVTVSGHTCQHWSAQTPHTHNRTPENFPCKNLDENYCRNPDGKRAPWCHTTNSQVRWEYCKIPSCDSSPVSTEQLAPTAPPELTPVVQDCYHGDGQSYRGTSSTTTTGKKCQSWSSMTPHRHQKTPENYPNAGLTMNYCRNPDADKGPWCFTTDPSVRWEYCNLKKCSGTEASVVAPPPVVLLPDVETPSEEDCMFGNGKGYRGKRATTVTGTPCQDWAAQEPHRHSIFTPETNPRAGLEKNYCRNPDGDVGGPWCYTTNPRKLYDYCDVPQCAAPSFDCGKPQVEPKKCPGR
Chain of Plasminogen (Homo sapiens) (P00747 581-810 limits assumed): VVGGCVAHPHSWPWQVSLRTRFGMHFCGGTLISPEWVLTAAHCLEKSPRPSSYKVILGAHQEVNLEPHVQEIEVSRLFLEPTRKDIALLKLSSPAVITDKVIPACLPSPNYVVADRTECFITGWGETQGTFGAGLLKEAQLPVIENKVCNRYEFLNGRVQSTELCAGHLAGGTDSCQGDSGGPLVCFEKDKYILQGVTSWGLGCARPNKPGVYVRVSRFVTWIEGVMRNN
For test [5], the species on record is Sus scrofa. Nature of the test: Selectivity for porcine elastase over porcine trypsin.
Test [6] can be described thus: Selectivity for porcine elastase over human plasmin.
Test [7] can be described thus: Selectivity for porcine elastase over bovine thrombin.
Test [8] can be described thus: Selectivity for bovine alpha chymotrypsin over porcine trypsin.
The nature of test [9]: Selectivity for bovine alpha chymotrypsin over human plasmin.
The next test is filed under the species Bos taurus. Description: Selectivity for bovine alpha chymotrypsin over bovine thrombin.

Usually IC50 stands for the midpoint of a concentration-inhibition curve. Turning to `C/C=C1\NC(=O)[C@@H](NC(=O)[C@H](CCc2ccc(O)cc2)NC(=O)[C@H](C)NC(=O)[C@H](O)COS(=O)(=O)O)[C@@H](C)OC(=O)[C@H](C(C)C)NC(=O)[C@H](Cc2ccc(O)cc2)N(C)C(=O)[C@H](Cc2ccccc2)N2C(=O)[C@H](CC[C@H]2O)NC1=O` [LYNGBYASTATIN 4], the result (at Prothrombin (Bos taurus); in the test filed under Sus scrofa [3]; in [4]) was inactive. For the same compound, the IC50 in test [1] turned out to be 30 nM; in [2], 300 nM. In addition, the Selectivity ratio is above 1000 in the test listed under Sus scrofa [5]; above 1000 in [6]; above 1000 in test [7]; above 100 in test [8]; above 100 in test [9]; above 100 in the test listed under Bos taurus.
